From publication PMC4554820 (Bioorganic & medicinal chemistry, 2015)
“Also recorded” adds a separate entry of the source. Where a name gives a salt, the structure may show the parent alone. Read-outs that look alike come from different tables or passages of the source.

Key:
GAPDH [1] = target: T1, GAPDH (Oryctolagus cuniculus, UniProt P46406); conditions: HPLC-HRMS, cited from earlier work; for Products, GAPDH tryptic peptide V233-R246: comparison/previous work
[2] = PBS buffer, pH = 7.6; cited from earlier work
[3] = type: physicochemical; conditions: for k (min^−1) in 1:1 MeOH : 0.1 N NaOH / k (min^−1) in 1:1 MeOH : PBS / t1/2 (min) in 1:1 MeOH : 0.1 N NaOH: decomposition; for k (min^−1) in 1:1 MeOH : PBS: 1:1 MeOH:PBS (100 mM, pH 7.4), room temperature
Summary of the method: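 The test compound in MeOH (1 mL) was mixed with 1 mL of 100 mM PBS pH 7.4 or 0.1 M NaOH in a sealed cuvette at rt. Loss of absorbance at 667 nm was read every 15 min for 10 h. Rate constants and half-lives came from the exponential decay.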

[4] = Kinetic UV-vis decomposition in the presence of glutathione; type: physicochemical; conditions: PBS pH 7.4 + 2-fold GSH, room temperature
GAPDH [5] = target: T1, GAPDH; assay: Reversibility of GAPDH inhibition by DTT; type: biochemical; conditions: GAPDH incubated with compound 1 hr, then DTT (10 mM) 1 hr
[6] = tested on: porcine liver esterase (PLE); assay: Kinetic UV-vis decomposition in the presence of porcine liver esterase; type: in vitro ADME; conditions: PBS buffer (3 % DMF) + PLE
GAPDH [7] = target: T1, GAPDH; assay: HPLC-HRMS assay of GAPDH modification; type: biochemical; conditions: incubated 1 hr rt, tryptic digestion
Summary of the method: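 Lyophilised GAPDH dissolved in 100 mM PBS pH 7.4, concentration set by A280 (ε 14600 M⁻¹cm⁻¹). Protein 100 µM final with test compound 1 mM final (added from MeOH stock) in water, 1 h rt. Trypsin digest (20:1 ratio) at 37 °C for 17 h, then diluted to 10 µM peptide. C18 LC with 0.1% formic acid water/MeOH gradient (5–95% over 10 min). Orbitrap HRMS, positive ESI. No-compound control.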

[8] = tested on: human platelet aggregation induced by ADP; assay: Platelet aggregation inhibition; type: cell-based; conditions: PRP, ADP 5 μM
Summary of the method: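 Human PRP came from blood spun at 100 g for 10 min, and PPP from PRP spun at 4500 g for 10 min. PRP or PPP plus CaCl₂ (2 mM) went into wells. The test compound (100, 75, 50, 10 µM) was added for 20 min at rt, then ADP 5 µM. Light transmission was read every 20 s with double-orbital agitation and normalised to PPP = 100% and PRP = 0%.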

[9] = tested on: human platelet activation induced by (ADP); assay: Platelet activation inhibition; type: cell-based; conditions: for platelet activation inhibition: PRP, ADP 5 μM
[10] = 1:1 MeOH:phosphate buffered saline, pH 7.4

T1 sequence (P46406 whole entry): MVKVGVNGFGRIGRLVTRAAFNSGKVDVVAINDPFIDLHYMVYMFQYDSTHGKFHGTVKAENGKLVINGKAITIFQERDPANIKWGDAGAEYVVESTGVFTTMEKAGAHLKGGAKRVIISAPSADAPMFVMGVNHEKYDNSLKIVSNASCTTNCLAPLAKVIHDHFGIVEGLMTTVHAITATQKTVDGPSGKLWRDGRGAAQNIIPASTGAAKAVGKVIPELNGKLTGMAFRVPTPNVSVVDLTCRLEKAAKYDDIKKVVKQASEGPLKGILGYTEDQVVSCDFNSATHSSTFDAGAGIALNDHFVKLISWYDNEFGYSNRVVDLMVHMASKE

| half-life at 30 mM [3, 10] | t1/2 (min) in PBS + 2-fold GSH [4] | % of GAPDH activity restored by the addition of DTT (GAPDH [5]) | Compound | Products, GAPDH tryptic peptide V233-R246 (GAPDH [1]) | k (min^−1) in 1:1 MeOH : PBS [3] | k (min^−1) in PBS + 2-fold GSH [4] | also measured |
| --- | --- | --- | --- | --- | --- | --- | --- |
|  |  |  | [Na+].[Na+].[O-][N+]([O-])=NO [AS, Angeli’s salt (Na2N2O3, AS)] | sulfinamide as a major product and sulfinic acid as a minor product; also recorded: Sulfinamide; RSONH2; also recorded: Sulfinic acid; RSOOH |  |  | Products, GAPDH tryptic peptide I144-K160 (GAPDH [1]; comparison): Internal disulfide; RSSR |
|  |  |  | CC(=O)OC1(N=O)CCCCC1 [Compound 1, 1-nitrosocyclohexyl acetate] | sulfinic acid as a major product |  |  |  |
|  |  |  | O=NC1(OC(=O)C(F)(F)F)CCCCC1 [Compound 2, 1-nitrosocyclohexyl trifluoroacetate] | sulfinamide as a major product and sulfinic acid as a minor product |  |  | t1/2 of HNO release [2]: 121 milliseconds (ms) |
| 13 h | 65 min | 22% | CC(=O)OC1(N=O)CCOCC1 [Compound 4, 4-Nitrosotetrahydro-2H-pyran-4-yl acetate] |  | 0.00089 min⁻¹ | 0.011 min⁻¹ | half-life at 30 mM ([3]; 1:1 MeOH:0.1 N NaOH): 0.2 h; k (min^−1) in 1:1 MeOH : 0.1 N NaOH ([3]; 1:1 MeOH:0.1 N NaOH): 0.057 min⁻¹ |
| 31.7 h | 99 min |  | CC(C)(C)C(=O)OC1(N=O)CCOCC1 [Compound 5, 4-Nitrosotetrahydro-2H-pyran-4-yl pivalate] |  | 0.00036 min⁻¹ | 0.007 min⁻¹ | half-life at 30 mM ([3]; 1:1 MeOH:0.1 N NaOH): 31.2 h; k (min^−1) in 1:1 MeOH : 0.1 N NaOH ([3]; 1:1 MeOH:0.1 N NaOH): 0.00037 min⁻¹ |
| 2 h | 12 min | 9% | CC(Cl)(Cl)C(=O)OC1(N=O)CCOCC1 [Compound 7, 4-Nitrosotetrahydro-2H-pyran-4-yl 2,2-dichloropropanoate] |  | 0.0058 min⁻¹ | 0.0578 min⁻¹ | t1/2 (min) in 1:1 MeOH : 0.1 N NaOH ([3]; 1:1 MeOH:0.1 N NaOH): decompose immediately and Fast; decomposition rate constant k with PLE [6]: 0.03 min⁻¹; Products, GAPDH tryptic peptide I144-K160 (GAPDH [7]): Internal disulfide; RSSR; Products, GAPDH tryptic peptide V233-R246 (GAPDH [7]): Sulfinamide; RSONH2; also recorded: Sulfinic acid; RSOOH |

| Compound | half-life at 30 mM [3, 10] | t1/2 (min) in PBS + 2-fold GSH [4] | % of GAPDH activity restored by the addition of DTT (GAPDH [5]) | Products, GAPDH tryptic peptide V233-R246 (GAPDH [1]) | k (min^−1) in 1:1 MeOH : PBS [3] | k (min^−1) in PBS + 2-fold GSH [4] | also measured |
| --- | --- | --- | --- | --- | --- | --- | --- |
| O=NC1(OC(=O)C(Cl)(Cl)Cl)CCOCC1 [Compound 6, 4-Nitrosotetrahydro-2H-pyran-4-yl 2,2,2-trichloroacetate] | 0.833 h | 4 min | 19% |  | 0.014 min⁻¹ | 0.173 min⁻¹ | t1/2 (min) in 1:1 MeOH : 0.1 N NaOH ([3]; 1:1 MeOH:0.1 N NaOH): decompose immediately and Fast; decomposition rate constant k with PLE [6]: 0.087 min⁻¹; Products, GAPDH tryptic peptide I144-K160 (GAPDH [7]): Internal disulfide; RSSR; Products, GAPDH tryptic peptide V233-R246 (GAPDH [7]): Sulfinamide; RSONH2; also recorded: Sulfinic acid; RSOOH; inhibition of platelet aggregation ([8]; 10 μM, compared with positive control (PRP + ADP)): no effect; inhibition of platelet aggregation ([8]; 100 μM, 20 min incubation rt): Complete inhibition; inhibition of platelet aggregation ([8]; 50 and 75 μM): intermediate activities; platelet activation inhibition ([9]; 1 μM): lower activity; inhibition of expression of the activated marker (CD62P) ([9]; 10 μM, PRP incubated with ADP (2 μM)): 83%; platelet activation inhibition ([9]; 100, 75, 50, and 10 μM): potent and similar effect |
